In data set [1] the test system is MDA-MB-231. The data set is described as follows: Induction of ROS production in human MDA-MB-231 cells at 2 to 6 uM incubated for 24 hrs by DCFH-DA staining based flow cytometry analysis. It counts as functional, cell-based. The note with it: dose 2-6 µM. An outline of the steps:
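MDA-MB-231 cells (1 × 10^6) seeded in 6-well plates for 24 h, then treated at several concentrations for 24 h. Cells trypsinized, fixed in cold methanol, stained with 30 µg/mL DCFH-DA for 30 min in the dark at room temperature, and analysed by flow cytometry.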
For orientation: Flow cytometry measures light scatter and fluorescence of single cells or particles in a stream.

Data set [2] concerns MDA-MB-231. The data set is described as follows: Induction of apoptosis in human MDA-MB-231 cells assessed as necrotic cells at 4 uM incubated for 24 hrs by annexin-V-FITC and PI staining based flow cytometry analysis (reference value: 0.01 to 0.8 %). In kind it is functional.
The test system of data set [3] is MDA-MB-231. Put plainly: Induction of cell cycle arrest in human MDA-MB-231 cells assessed as accumulation at G0/G1 phase at 6 uM incubated for 24 hrs by PI staining based flow cytometry analysis (reference value: 23.74 to 46.27 %). In kind it is functional.
Data set [4] relates to MDA-MB-231. Put plainly: Induction of cell cycle arrest in human MDA-MB-231 cells assessed as accumulation at G0/G1 phase at 4 uM incubated for 24 hrs by PI staining based flow cytometry analysis (reference value: 23.74 to 46.27 %). In kind it is functional.
Data set [5] concerns MDA-MB-231. Put plainly: Induction of apoptosis in human MDA-MB-231 cells assessed as late apoptotic cells at 6 uM incubated for 24 hrs by annexin-V-FITC and PI staining based flow cytometry analysis (reference value: 0.28 to 0.84 %). It counts as functional.
Data set [6] concerns MDA-MB-231. Put plainly: Cytotoxicity against human MDA-MB-231 cells assessed as reduction in cell viability at 2 to 6 uM incubated for 24 hrs in presence of NAC by MTT assay. In kind it is functional, cell-based. The note with it: dose 2-6 µM. An outline of the steps: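 MDA-MB-231 cells pretreated 2 h with 10 mM N-acetylcysteine, then exposed to compound for 24 h. Viability by MTT (3 h), formazan in DMSO, absorbance at 540 nm. Three independent experiments, mean ± S.E.M.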
(In general: Tetrazolium dyes change colour on reduction, which living cells bring about.)

Data set [7] concerns MCF7. Put plainly: Cytotoxicity against human MCF7 cells assessed as reduction in cell viability incubated for 24 hrs by MTT assay. In kind it is functional, cell-based. The note with it: MCF7, 24 h. An outline of the steps:
(§1)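 MTT viability: cells seeded at 1 × 10^4/well, grown 24 h, then exposed to a concentration range of compound for 24 h. MTT (5 mg/mL stock) added for 3 h, formazan dissolved in DMSO, absorbance read at 540 nm.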

Data set [8] deals with HEK293. Put plainly: Cytotoxicity against human HEK293 cells assessed as reduction in cell viability incubated for 24 hrs by MTT assay. In kind it is cell-based. The note with it: HEK293, 24 h. An outline of the steps:
as §1

The subject of data set [9] is MDA-MB-231. The data set is described as follows: Induction of apoptosis in human MDA-MB-231 cells assessed as viable cells at 4 uM incubated for 24 hrs by annexin-V-FITC and PI staining based flow cytometry analysis (reference value: 95.27 to 97.16 %). It counts as functional. The note with it: read-out: Activity.
The test system of data set [10] is MDA-MB-231. Put plainly: Induction of autophagy in human MDA-MB-231 cells at 2 to 4 uM incubated for 24 hrs by MDC staining based fluorescence microscopic analysis. It counts as functional, cell-based. The note with it: dose 2-4 µM. An outline of the steps:
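Autophagic vacuoles detected in MDA-MB-231 cells (1 × 10^6) seeded on cover slips for 24 h, then treated 24 h. Cells PBS-washed, stained with 0.05 mM monodansylcadaverine for 30 min in dark at room temperature, washed, and examined by fluorescence microscopy.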

Data set [11] relates to MDA-MB-231. Put plainly: Induction of apoptosis in human MDA-MB-231 cells incubated for 24 hrs by annexin-V-FITC and PI staining based flow cytometry analysis. The note with it: dose 2-6 µM. In kind it is functional, cell-based.
Data set [12] concerns MDA-MB-231. Put plainly: Induction of apoptosis in human MDA-MB-231 cells assessed as late apoptotic cells at 2 uM incubated for 24 hrs by annexin-V-FITC and PI staining based flow cytometry analysis (reference value: 0.28 to 0.84 %). It counts as functional.
Data set [13] has as its system MDA-MB-231. The data set is described as follows: Induction of cell cycle arrest in human MDA-MB-231 cells assessed as accumulation at G0/G1 phase at 2 uM incubated for 24 hrs by PI staining based flow cytometry analysis (reference value: 23.74 to 46.27 %). In kind it is functional.
The test system of data set [14] is 4T1. Put plainly: Antitumor activity against mouse 4T1 cells […] in BALB/c mouse assessed as reduction in tumor growth at 10 to 20 mg/kg, po administered for 21 days and measured on day 21 relative to control. It counts as functional, organism-based. The note with it: dose 10-20 mg/kg, time 21.0 day. An outline of the steps:
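Orthotopic syngeneic model: 4T1 cells (7 × 10^5) injected into the mammary fat pad of six-week-old female Balb/c mice; randomized once tumors were measurable (1 week). Compounds in ethanol diluted in PBS, 10 or 20 mg/kg oral gavage daily for 21 days; vehicle controls. Tumor size measured twice weekly; volume = (LW²) × 0.5.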

In data set [15] the test system is MDA-MB-231. The data set is described as follows: Induction of apoptosis in human MDA-MB-231 cells assessed as necrotic cells at 6 uM incubated for 24 hrs by annexin-V-FITC and PI staining based flow cytometry analysis (reference value: 0.01 to 0.8 %). In kind it is functional.
Data set [16] relates to MDA-MB-231. The data set is described as follows: Induction of apoptosis in human MDA-MB-231 cells assessed as early apoptotic cells at 4 uM incubated for 24 hrs by annexin-V-FITC and PI staining based flow cytometry analysis (reference value: 0.28 to 4.68 %). In kind it is functional. An outline of the steps: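 MDA-MB-231 cells (1 × 10^6) grown 24 h in six-well plates, then treated for 24 h. Cells trypsinized, PBS-washed and stained with Annexin V-FITC/PI in binding buffer for 10 min in the dark at room temperature. Early/late apoptotic fractions quantified by flow cytometry.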

Data set [17] deals with Estrogen receptor beta (Homo sapiens) (UniProt Q92731). The data set is described as follows: Transactivation of ERbeta (unknown origin) transfected in human MDA-MB-231 cells at 1 uM by dual luciferase receptor assay. It counts as cell-based. An outline of the steps: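 MDA-MB-231 cells grown to 80-90% confluency, transfected with 500 ng of ERα (pSG5 mERα) or ERβ (pSG5-hERβ) expression vector plus pRL-SV40 Renilla for normalization, then reseeded. Cells incubated with E2 (100 nM), compound at 1 µM, or tamoxifen at 1 µM. Dual luciferase readout reported as percent normalized RLU, triplicate experiments with three replicates each.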
Sequence of Estrogen receptor beta (Homo sapiens) (Q92731 whole entry): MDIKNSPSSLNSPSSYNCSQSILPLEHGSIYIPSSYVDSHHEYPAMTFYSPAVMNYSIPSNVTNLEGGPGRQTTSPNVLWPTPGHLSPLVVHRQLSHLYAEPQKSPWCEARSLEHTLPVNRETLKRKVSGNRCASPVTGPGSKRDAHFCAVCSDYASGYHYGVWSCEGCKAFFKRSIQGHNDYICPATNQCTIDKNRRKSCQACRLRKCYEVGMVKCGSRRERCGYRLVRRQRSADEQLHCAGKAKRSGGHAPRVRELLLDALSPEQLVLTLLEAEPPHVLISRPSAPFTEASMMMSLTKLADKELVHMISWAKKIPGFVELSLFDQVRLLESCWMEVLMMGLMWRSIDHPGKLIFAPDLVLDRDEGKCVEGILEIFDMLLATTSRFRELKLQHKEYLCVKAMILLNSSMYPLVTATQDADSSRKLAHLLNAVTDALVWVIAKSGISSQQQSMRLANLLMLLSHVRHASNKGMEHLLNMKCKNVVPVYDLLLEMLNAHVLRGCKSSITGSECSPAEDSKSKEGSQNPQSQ

For data set [18], the system named is MDA-MB-231. The data set is described as follows: Induction of apoptosis in human MDA-MB-231 cells assessed as viable cells at 6 uM incubated for 24 hrs by annexin-V-FITC and PI staining based flow cytometry analysis (reference value: 95.27 to 97.16 %). It counts as functional. The note with it: read-out: Activity.
The target of data set [19] is Tubulin (Homo sapiens) (UniProt P68371+Q9H4B7+P0DPH7+P68366+Q13509+Q71U36+P04350+Q3ZCM7+P07437+P68363+Q9BQE3+Q6PEY2+Q13885+Q9BVA1+Q9BUF5). Put plainly: Induction of tubulin polymerization (unknown origin) at 10 uM incubated for 1 hr by spectrometric analysis. In kind it is protein-complex assay.
A short description of data set [20]: Acute toxicity in Swiss albino mouse assessed as absolute lungs weight at 5 to 300 mg/kg, po administered once and observed for 7 days. It counts as organism-based. The note with it: in vivo, 168 h, dose 5-300 mg/kg, time 7 day. An outline of the steps: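 Acute oral toxicity per OECD guideline 423; mice 20–25 g, 3 male + 3 female per group, acclimatized 7 days at 22 ± 5 °C, 12 h light/dark. Compound dissolved in minimal DMSO, diluted in 0.7% CMC, single oral dose of 5, 50 or 300 mg/kg; controls given vehicle only. Clinical signs checked hourly on dosing day, then daily. Samples and body weights taken on day 7.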

Each structure is given as a SMILES string. pIC50: −log10 of the molar value. Active and inactive are the calls of the source. The rule behind the calls is not given here.

Drawing on ChEMBL document CHEMBL4811308, “Design, synthesis and broad spectrum antibreast cancer activity of diarylindoles via induction of apoptosis in aggressive breast cancer cells” (Bioorg Med Chem, 2021), this text covers Activity, IC50 and viability for 4 molecules.

With `CCN(CC)CCOc1ccc(Cc2c(-c3cc(OC)c(OC)c(OC)c3)n(Cc3ccc(OCCN(CC)CC)cc3)c3ccc(OC)cc23)cc1`, the result in data set [1], in [10], in data set [14], in data set [17] (filed as activator) and in data set [19] was Active. In addition, the Activity in data set [2] is 3.29%; in data set [3], 57.6%; in [4], 53.87%; in data set [5] it was 14.25%; in [11], “Dose-Dependent Effect”; in data set [12] it was 2.94%. Besides, the figures for the Activity in data set [13], in [15] and in data set [16] were 51.72%, 2.09% and 4.19%, respectively. Besides, the outcome in [6] was inactive. For the same molecule, the results for the pIC50 in [7] and in data set [8] were 5.20 and 4.60, respectively. In addition, the viability at 4 µM in [9] is 77.9%. Further, in data set [18], the viability at 6 µM was found to be 69.7%.

Turning to `COc1ccc2c(c1)c(Cc1ccc(OCCN(C)C)cc1)c(-c1cc(OC)c(OC)c(OC)c1)n2Cc1ccc(OCCN(C)C)cc1`, the result in [1], in [10], in [14], in data set [17] (filed as activator) and in data set [19] was Active. Moreover, the Activity is 3.44% in data set [2]; 64.37% in data set [3]; 61.13% in data set [4]; 15.1% in data set [5]; “Non-Toxic” in data set [20]; “Dose-Dependent Effect” in data set [11]. Further, the Activity was determined as 5.32% in [12], 60.43% in data set [13], 9.08% in data set [15] and 18.17% in data set [16]. For the same molecule, the outcome in data set [6] was inactive. For the same molecule, the pIC50 in data set [7] is 5.35; in data set [8] it was 4.61. Further, the viability at 4 µM in data set [9] came out at 58.3%. Further, the viability at 6 µM in [18] was found to be 36.2%.

Consider `COc1ccc2c(c1)c(Cc1ccc(OC(C)CN(C)C)cc1)c(-c1cc(OC)c(OC)c(OC)c1)n2Cc1ccc(OC(C)CN(C)C)cc1` (stereo not drawn), for which the result in data set [1], in data set [10], in [14], in data set [17] (filed as activator) and in [19] was Active. Moreover, the Activity in [2] was 3.55%; in data set [3] it was 49.36%; in [4], 46.54%; in data set [5], 26.15%; in [20], “Non-Toxic”; in data set [11], “Dose-Dependent Effect”. The Activity in [12] came to 3.43%; in data set [13], 46.32%; in data set [15], 7.58%; in [16], 28.04%. For the same molecule, in data set [6], the outcome was inactive. For the same molecule, the pIC50 in data set [7] was 5.15; in data set [8], 4.66. For the same molecule, the viability at 4 µM in data set [9] stood at 53.2%. Besides, the viability at 6 µM in data set [18] was 45.8%.

For `COc1ccc2c(c1)c(Cc1ccc(OCCN3CCCCC3)cc1)c(-c1cc(OC)c(OC)c(OC)c1)n2Cc1ccc(OCCN2CCCCC2)cc1`, the outcome in [1], in [10], in [14] and in [19] was Active. Moreover, the Activity in [2] is 1.69%; in data set [3], 59.19%; in data set [4], 55.16%; in data set [5] it was 37.67%; in data set [11], “Dose-Dependent Effect”; in data set [12], 4.26%. The Activity in data set [13] is reported as 53.25%; in data set [15], 0.55%; in [16], 16.02%. The result in [6] and in data set [17] was inactive. Further, the pIC50 in [7] was 5.19; in data set [8] it was 4.52. For the same molecule, the viability at 4 µM in data set [9] stood at 56%. The viability at 6 µM in [18] is 44.6%.

Usually pIC50 stands for the negative decadic logarithm of the IC50, by convention in mol/L.
